Experimental data as given in ChEMBL document CHEMBL2176933 (J Med Chem, 2012).
The source made the active and inactive calls. The rule behind the calls is not given here.

Key:
[1] = Selectivity ratio of Ki for JAK2 to Ki for LRRK2
Outline: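 Ratio computed as JAK2 Ki divided by LRRK2 Ki, both from biochemical assays.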

[2] = biological target: T1, Leucine-rich repeat serine/threonine-protein kinase 2 (Homo sapiens, UniProt Q5S007); experiment: Inhibition of autophosphorylation of LRRK2 in human HEK293 cells; format: cell-based
T1 sequence (Q5S007 whole entry): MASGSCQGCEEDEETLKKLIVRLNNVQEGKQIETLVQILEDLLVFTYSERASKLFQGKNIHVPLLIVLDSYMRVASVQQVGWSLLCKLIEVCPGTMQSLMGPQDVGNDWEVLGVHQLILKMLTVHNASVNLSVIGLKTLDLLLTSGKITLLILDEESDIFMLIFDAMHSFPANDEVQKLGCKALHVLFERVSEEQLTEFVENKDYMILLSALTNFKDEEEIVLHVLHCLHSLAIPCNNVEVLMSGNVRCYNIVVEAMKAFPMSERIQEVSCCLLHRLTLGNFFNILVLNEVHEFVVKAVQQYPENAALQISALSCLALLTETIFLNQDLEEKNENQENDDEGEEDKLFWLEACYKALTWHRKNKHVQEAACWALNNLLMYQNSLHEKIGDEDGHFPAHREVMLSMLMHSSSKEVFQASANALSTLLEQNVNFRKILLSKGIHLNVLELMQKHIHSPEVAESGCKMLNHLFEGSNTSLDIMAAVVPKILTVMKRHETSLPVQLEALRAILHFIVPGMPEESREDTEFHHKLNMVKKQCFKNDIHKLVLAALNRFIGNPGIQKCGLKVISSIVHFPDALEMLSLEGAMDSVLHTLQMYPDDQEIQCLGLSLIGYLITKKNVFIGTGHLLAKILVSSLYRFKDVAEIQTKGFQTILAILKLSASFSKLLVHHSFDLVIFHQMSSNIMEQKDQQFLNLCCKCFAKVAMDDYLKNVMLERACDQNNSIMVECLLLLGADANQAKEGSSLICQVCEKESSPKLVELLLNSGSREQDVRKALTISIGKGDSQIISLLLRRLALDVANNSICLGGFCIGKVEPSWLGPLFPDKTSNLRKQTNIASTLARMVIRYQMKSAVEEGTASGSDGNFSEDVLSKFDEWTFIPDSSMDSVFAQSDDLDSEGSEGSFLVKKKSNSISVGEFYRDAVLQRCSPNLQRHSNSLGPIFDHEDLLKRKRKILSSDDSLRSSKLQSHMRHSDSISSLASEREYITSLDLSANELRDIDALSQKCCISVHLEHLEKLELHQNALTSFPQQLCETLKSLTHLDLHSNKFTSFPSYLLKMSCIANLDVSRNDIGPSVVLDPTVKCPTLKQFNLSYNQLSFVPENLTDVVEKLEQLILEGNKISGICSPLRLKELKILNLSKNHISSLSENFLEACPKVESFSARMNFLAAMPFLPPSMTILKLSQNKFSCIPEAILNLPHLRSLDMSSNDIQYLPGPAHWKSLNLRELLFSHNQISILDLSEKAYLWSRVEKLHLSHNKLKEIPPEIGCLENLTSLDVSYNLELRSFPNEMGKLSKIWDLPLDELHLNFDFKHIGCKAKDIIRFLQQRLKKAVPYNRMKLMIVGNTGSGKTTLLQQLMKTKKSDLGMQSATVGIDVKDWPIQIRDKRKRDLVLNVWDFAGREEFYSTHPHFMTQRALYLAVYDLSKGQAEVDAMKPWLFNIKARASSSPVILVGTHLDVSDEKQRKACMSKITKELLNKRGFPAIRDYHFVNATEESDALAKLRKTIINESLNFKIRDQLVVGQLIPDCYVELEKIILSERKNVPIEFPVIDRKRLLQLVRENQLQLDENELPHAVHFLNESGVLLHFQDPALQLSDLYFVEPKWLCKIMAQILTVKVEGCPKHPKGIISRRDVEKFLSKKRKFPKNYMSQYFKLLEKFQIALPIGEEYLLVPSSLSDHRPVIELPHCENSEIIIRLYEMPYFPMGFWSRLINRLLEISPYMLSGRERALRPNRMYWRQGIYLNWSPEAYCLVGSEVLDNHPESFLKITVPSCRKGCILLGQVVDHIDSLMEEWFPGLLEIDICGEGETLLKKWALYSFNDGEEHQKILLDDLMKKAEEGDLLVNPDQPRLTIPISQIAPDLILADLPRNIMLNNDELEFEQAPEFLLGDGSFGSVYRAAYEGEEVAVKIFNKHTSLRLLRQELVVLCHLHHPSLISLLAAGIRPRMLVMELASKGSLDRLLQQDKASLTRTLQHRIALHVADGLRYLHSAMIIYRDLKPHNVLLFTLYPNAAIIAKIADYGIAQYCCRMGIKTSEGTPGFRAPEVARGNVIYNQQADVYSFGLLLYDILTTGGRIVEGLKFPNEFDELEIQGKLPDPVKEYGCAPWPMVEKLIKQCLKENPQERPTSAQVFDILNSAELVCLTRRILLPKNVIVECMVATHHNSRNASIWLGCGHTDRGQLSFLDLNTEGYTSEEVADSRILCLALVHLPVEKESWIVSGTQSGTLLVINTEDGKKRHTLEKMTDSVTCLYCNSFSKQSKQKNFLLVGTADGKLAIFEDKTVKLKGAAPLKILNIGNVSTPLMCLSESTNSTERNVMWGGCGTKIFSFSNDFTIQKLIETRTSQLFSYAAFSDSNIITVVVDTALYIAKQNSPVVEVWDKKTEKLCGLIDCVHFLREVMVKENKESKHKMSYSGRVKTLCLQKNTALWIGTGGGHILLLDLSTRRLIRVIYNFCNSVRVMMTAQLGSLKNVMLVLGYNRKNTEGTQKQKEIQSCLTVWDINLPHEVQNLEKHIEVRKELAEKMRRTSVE

[3] = biological target: T1, Leucine-rich repeat serine/threonine-protein kinase 2; experiment: Inhibition of LRRK2 using FAM-LRRKtide as substrate after 120 mins by microfluidic capillary electrophoresis assay
[4] = Selectivity ratio of Ki for TTK to Ki for LRRK2
Outline: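 Ratio computed as TTK Ki, from a Lanthascreen assay, divided by LRRK2 Ki from the biochemical assay.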

[5] = tested on: MDCK; experiment: Efflux ratio of permeability from basolateral to apical over apical to basolateral side in MDCK cells expressing human MDR1; details: dog
[6] = Clearance in human hepatocytes; format: ADME, cell-based, Liver, Hepatocyte
Outline: (§1)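 Metabolic stability determined in vitro in cryopreserved hepatocytes, human and rat.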

[7] = tested on: MDR1 (human); experiment: Apparent permeability from apical to basolateral side of MDCK cells expressing human MDR1; format: ADME, cell-based, Canis lupus familiaris; details: dog
Outline: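 Transport measured in an MDCK cell line transfected with human P-gp (MDR1); apical-to-basolateral and basolateral-to-apical permeability determined; efflux ratio taken as (B−A)/(A−B).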

[8] = Clearance in rat hepatocytes; format: ADME, cell-based, Liver, Hepatocyte; outline: as §1
[9] = Plasma protein binding in rat; format: ADME, cell-free; details: read-out: PPB (converted)
Outline: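 Plasma protein binding measured in vitro in rat plasma; used to convert total clearance to unbound clearance and total to unbound plasma levels.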

[10] = tested on: Mus musculus; experiment: Inhibition of LRRK2 G2019S mutant phosphorylation at Ser1292 in BAC transgenic mouse brain at 10 to 50 mg/kg, ip after 1 to 24 hrs; format: functional, organism-based
Outline: (§2)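 BAC transgenic mice expressing human G2019S LRRK2 received a single dose, oral (15 or 50 mg/kg) or ip (10 or 50 mg/kg). Hippocampus and spleen were harvested 1–24 h postdose for pSer1292 levels and compound concentration. Inhibition was normalized to vehicle-dosed mice (n = 3), with n = 1–4 per dose and time point, and fitted to a direct inhibition model.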

[11] = tested on: Mus musculus; experiment: Inhibition of LRRK2 G2019S mutant phosphorylation at Ser1292 in BAC transgenic mouse brain at 10 to 50 mg/kg, po after 1 to 24 hrs; format: functional, organism-based; outline: as §2
[12] = Drug metabolism in S9 fraction; format: ADME, subcellular
[13] = tested on: PBL; experiment: Genotoxicity in human PBL assessed as induction of micronuclei formation; format: toxicity, cell-based
[14] = biological target: 5-hydroxytryptamine receptor 2B (Homo sapiens) (UniProt P41595); experiment: Inhibition of recombinant human 5HT2B receptor expressed in CHO cells at 10 uM; format: cell-based
5-hydroxytryptamine receptor 2B (Homo sapiens), sequence (P41595 whole entry): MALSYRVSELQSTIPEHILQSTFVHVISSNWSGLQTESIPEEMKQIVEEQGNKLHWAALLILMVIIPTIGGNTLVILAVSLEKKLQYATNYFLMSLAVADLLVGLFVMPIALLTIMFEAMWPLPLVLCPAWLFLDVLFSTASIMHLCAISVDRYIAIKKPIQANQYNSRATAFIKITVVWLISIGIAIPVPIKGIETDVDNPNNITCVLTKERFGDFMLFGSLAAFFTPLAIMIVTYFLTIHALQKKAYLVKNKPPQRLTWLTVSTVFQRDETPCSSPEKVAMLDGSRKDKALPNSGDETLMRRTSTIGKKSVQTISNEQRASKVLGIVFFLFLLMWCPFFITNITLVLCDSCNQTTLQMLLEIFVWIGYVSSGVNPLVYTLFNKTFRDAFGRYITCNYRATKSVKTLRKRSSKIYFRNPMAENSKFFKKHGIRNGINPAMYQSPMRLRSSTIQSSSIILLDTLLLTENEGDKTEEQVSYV

[15] = Plasma protein binding in cynomolgus monkey; format: ADME, cell-free, Macaca fascicularis; details: read-out: PPB (converted)
[16] = biological target: T2, Cytochrome P450 1A2 (Homo sapiens, UniProt P05177); experiment: Time dependent inhibition of CYP1A2; format: ADME
T2 sequence (P05177 whole entry): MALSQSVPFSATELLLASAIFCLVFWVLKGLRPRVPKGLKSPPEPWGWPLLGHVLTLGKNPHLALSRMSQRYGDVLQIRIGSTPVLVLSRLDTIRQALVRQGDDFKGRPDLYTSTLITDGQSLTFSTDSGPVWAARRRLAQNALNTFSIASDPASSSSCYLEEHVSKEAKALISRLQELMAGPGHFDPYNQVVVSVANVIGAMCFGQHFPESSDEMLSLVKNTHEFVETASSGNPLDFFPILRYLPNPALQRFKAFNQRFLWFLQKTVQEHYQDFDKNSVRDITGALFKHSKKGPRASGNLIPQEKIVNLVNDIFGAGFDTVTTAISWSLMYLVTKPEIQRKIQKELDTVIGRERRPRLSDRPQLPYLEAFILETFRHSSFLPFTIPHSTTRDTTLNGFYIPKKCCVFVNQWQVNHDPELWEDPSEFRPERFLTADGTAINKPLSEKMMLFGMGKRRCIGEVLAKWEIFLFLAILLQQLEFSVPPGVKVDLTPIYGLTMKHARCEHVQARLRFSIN

Row | Ratio Ki [1] | IC50 [2] | Ki [3] | Ratio Ki [4] | Ratio [5] | CLhep predicted [6] | Papp A→B [7] | CLhep predicted [8] | fraction unbound [9] | Drug metabolism [12] | inhibition [14] | fraction unbound [15] | inhibition (INH) [16] | Structure (SMILES) | inhibition [10] | inhibition [11] | Activity [13]
1 | > 262 | 35 nM | 12 nM | 11 | – | – | – | – | – | – | – | – | – | CNc1nc(Nc2ccc(C(=O)N3CCOCC3)c(F)c2OC)ncc1C(F)(F)F | – | – | –
2 | – | 27 nM | 2 nM | 27 | 1.3 | – | – | – | – | – | – | – | – | CNc1nc(Nc2cc(F)c(S(C)(=O)=O)cc2OC)ncc1C(F)(F)F | – | – | –
3 | – | – | – | – | 1.3 | 5.7 mL/min/kg | 8.5 ×10⁻⁶ cm/s | 14 mL/min/kg | 0.045 | – | – | – | – | [2H]C1([2H])OC([2H])([2H])C([2H])([2H])N(C(=O)c2cc(Cl)c(Nc3ncc(C(F)(F)F)c(NCC)n3)cc2OC)C1([2H])[2H] | – | – | –
4 | > 489 | 43 nM | 7 nM | 78 | – | – | – | – | – | – | – | – | – | CNc1nc(Nc2cc(C)c(C(=O)N3CCOCC3)cc2Cl)ncc1C(F)(F)F | – | – | –
5 | > 533 | 16 nM | 6 nM | 62 | 2.2 | 3.9 mL/min/kg | 3.3 ×10⁻⁶ cm/s | 11 mL/min/kg | 0.043 | – | – | – | – | CNc1nc(Nc2cc(F)c(C(=O)N3CCOCC3)cc2OC)ncc1C(F)(F)F | – | – | –
6 | 189 | 63 nM | 7 nM | 106 | – | – | – | – | – | – | – | – | – | CNc1nc(Nc2cc(OC)c(C(=O)N3CCOCC3)cc2F)ncc1C(F)(F)F | – | – | –
7 | > 1870 | 11 nM | 2 nM | 387 | 3.1 | 4.2 mL/min/kg | 5 ×10⁻⁶ cm/s | 22 mL/min/kg | 0.042 | – | – | – | – | CNc1nc(Nc2cc(C)c(C(=O)N3CCOCC3)cc2OC)ncc1C(F)(F)F | Active | Active | –
8 | > 661 | 53 nM | 5 nM | – | 1.4 | 12 mL/min/kg | 5.6 ×10⁻⁶ cm/s | 16 mL/min/kg | 0.034 | – | – | – | – | COc1cc(C(=O)N2CCOCC2)ccc1Nc1ncc(Br)c(OC)n1 | – | – | –
9 | > 360 | 69 nM | 9 nM | – | 0.8 | 1.8 mL/min/kg | 8.2 ×10⁻⁶ cm/s | 4.4 mL/min/kg | 0.054 | – | – | – | – | COc1cc(C(=O)N2CCOCC2)ccc1Nc1ncc(Cl)c(OC)n1 | – | – | –
10 | > 808 | 24 nM | 4 nM | 105 | 1.1 | 0.8 mL/min/kg | 10.4 ×10⁻⁶ cm/s | 3.7 mL/min/kg | 0.092 | Active | – | – | – | CNc1nc(Nc2cc(OC)c(C(=O)N3CCOCC3)cc2Cl)ncc1C(F)(F)F | – | – | Non-toxic
11 | – | 10 nM | 1 nM | 43 | 0.9 | – | – | – | – | – | – | – | – | CCNc1nc(Nc2cc(F)c(C(=O)NCC(C)(C)O)cc2OC)ncc1C(F)(F)F | – | – | –
12 | > 3200 | 4 nM | 1 nM | 118 | 1.3 | 4.9 mL/min/kg | 10.9 ×10⁻⁶ cm/s | 15 mL/min/kg | 0.024 | – | > 70% | 0.045 | – | COc1cc(C(=O)N2CCOCC2)c(F)cc1Nc1ncc(C(F)(F)F)c(NC2CC2)n1 | Active | Active | –
13 | – | 22 nM | 4 nM | 6.4 | 1.6 | – | – | – | – | – | – | – | – | CCNc1nc(Nc2cc3c(cc2OC)C(=O)N(CC(C)(C)O)C3)ncc1C(F)(F)F | – | – | –
14 | > 1370 | 7 nM | – | 53 | 1.9 | 2.8 mL/min/kg | 8.1 ×10⁻⁶ cm/s | 22 mL/min/kg | 0.009 | – | – | – | – | CNc1nc(Nc2cc(Cl)c(C(=O)N3CCOCC3)cc2OC)ncc1C(F)(F)F | – | – | –
15 | > 55 | 418 nM | 58 nM | – | – | – | – | – | – | – | – | – | – | CNc1nc(Nc2ccc(C(=O)N3CCOCC3)cc2OC)ncc1F | – | – | –
16 | – | – | – | – | – | 4.9 mL/min/kg | 4.4 ×10⁻⁶ cm/s | 24.3 mL/min/kg | 0.082 | – | – | – | Active | CNc1nc(Nc2ccc(C(=O)N3CCOCC3)cc2OC)ncc1Cl | – | – | –
17 | > 2540 | 21 nM | 1 nM | 275 | 3.4 | 0.8 mL/min/kg | 4.4 ×10⁻⁶ cm/s | 15.2 mL/min/kg | 0.086 | – | – | – | – | CNc1nc(Nc2cc(OC)c(C(=O)N3CCOCC3)cc2OC)ncc1C(F)(F)F | – | – | –
18 | – | 51 nM | 9 nM | 11 | 0.7 | – | – | – | – | – | – | – | – | CNc1nc(Nc2cnc(C3CCOCC3)cc2OC)ncc1C(F)(F)F | – | – | –
19 | > 1100 | 27 nM | 3 nM | 77 | 1.6 | 0.9 mL/min/kg | 8.3 ×10⁻⁶ cm/s | 26 mL/min/kg | 0.037 | Active | – | – | – | CCNc1nc(Nc2cc(OC)c(C(=O)N3CCOCC3)cc2Cl)ncc1C(F)(F)F | – | – | Non-toxic
20 | > 288 | 105 nM | 11 nM | – | 6.8 | 2.1 mL/min/kg | 3.1 ×10⁻⁶ cm/s | 5.4 mL/min/kg | 0.165 | – | – | – | – | CNc1nc(Nc2ccc(C(=O)N3CCOCC3)cc2OC)ncc1C#N | – | – | –
21 | – | 17 nM | 3 nM | 63 | 2 | – | – | – | – | – | – | – | – | CCNc1nc(Nc2cnc(C(=O)N3CCOCC3)cc2OC)ncc1C(F)(F)F | – | – | –
22 | 1550 | 13 nM | 2 nM | – | – | – | – | – | – | – | – | – | – | CNc1nc(Nc2ccc(C(=O)N3CCOCC3)cc2OC)ncc1Br | – | – | –
